# ChEMBL document CHEMBL1121573, “2-(Aminomethyl)phenols, a new class of saluretic agents. 1. Effects of nuclear substitution” (J Med Chem, 1980)
# Tested on: Canis familiaris
# Experiment: Compound administered intravenously at a dose of 5 mg/kg was evaluated for salidiuretic activity measured as sodium ion excretion in Dog
# Format: ADME, organism-based, Canis lupus familiaris, Urine
# Design: dose 5 mg/kg, route intravenous
# Conditions: in vivo, iv
# Procedure, shortened: (§1)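 Conditioned female mongrel dogs, postabsorptive, water-loaded (500 mL po) 1 h before sodium pentobarbital anesthesia (30 mg/kg iv). Bladder catheter; creatinine 4 g sc; phosphate–mannitol buffer pH 7.4 infused (3.0 mL/min) throughout. […] Urine Na+ measured; response scored 0–6.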
row,Diuretic activity,Structure (SMILES)
1,> 900,CC(C)(C)c1cc(Br)c(O)c(CN)c1.Cl
2,> 900,CCCc1cc(Cl)c(O)c(CN)c1.Cl

# Tested on: Rattus norvegicus
# Experiment: Evaluated for salidiuretic activity measured as sodium ion excretion in Rat, administered orally at a dose of 50 mg/kg
# Format: functional, Urine
# Design: unit not given beside the values
# Conditions: route oral
# Procedure, shortened: (§2)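 Female Charles-River rats (150–170 g), overnight on sugar diet with water ad libitum. Compound dissolved in DMF, diluted with water containing Tween 80 (final 4% DMF), given po in 5.0 mL; concurrent vehicle placebo. Three rats per metabolism cage; 0–5 h urine analysed for Na+, K+, Cl-. Values: mequiv × 100 per cage, geometric means of three cages per dose; scored 0–6 by Na+.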
row,Structure (SMILES),Diuretic activity
1,CCC(C)c1cc(Cl)c(O)c(CN)c1.Cl (stereo not given),3.6
2,Cc1c(Cl)c(C)c(CN)c(O)c1Cl.Cl,3.3
3,Cl.NCc1c(O)c(Cl)c(Cl)c(Cl)c1Cl,3.3
4,COc1c(Cl)c(OC)c(CN)c(O)c1I.Cl,3.3
5,CC(C)(C)c1cc(CN)c(O)c(C(F)(F)F)c1.Cl,3.3
6,Cc1c(Br)c(C)c(CN)c(O)c1Br.Cl,3.3
7,CC(C)(C)c1cc(Br)c(O)c(CN)c1.Cl,3.9
8,CCCc1cc(Cl)c(O)c(CN)c1.Cl,3.3
9,Cl.NCc1c(O)c(Cl)cc(Cl)c1F,3.3
10,Cl.NCc1cc(Cl)c(Cl)c(Cl)c1O,3.3

# Tested on: Rattus norvegicus
# Experiment: Compound administered orally at a dose of 1 mg/kg was evaluated for salidiuretic activity measured as sodium ion excretion in Rat
# Conditions: in vivo, po
row,Diuretic activity,Structure (SMILES)
1,0.7,CCC(C)c1cc(Cl)c(O)c(CN)c1.Cl (stereo not given)
2,2.1,CC(C)(C)c1cc(Br)c(O)c(CN)c1.Cl

# Tested on: not listed separately
# Experiment: Compound administered orally at a dose of 5 mg/kg was evaluated for salidiuretic activity measured as sodium ion excretion in Rat
# Format: organism-based
# Design: dose 5 mg/kg
# Conditions: Urine
# Procedure, shortened: as §2
row,Structure (SMILES),Diuretic activity
1,CCC(C)c1cc(Cl)c(O)c(CN)c1.Cl (stereo not given),2.6
2,Cc1c(Cl)c(C)c(CN)c(O)c1Cl.Cl,1.4
3,Cl.NCc1c(O)c(Cl)c(Cl)c(Cl)c1Cl,1.4
4,COc1c(Cl)c(OC)c(CN)c(O)c1I.Cl,1.4
5,CC(C)(C)c1cc(CN)c(O)c(C(F)(F)F)c1.Cl,1.4
6,Cc1c(Br)c(C)c(CN)c(O)c1Br.Cl,1.4
7,CC(C)(C)c1cc(Br)c(O)c(CN)c1.Cl,3.6
8,CCCc1cc(Cl)c(O)c(CN)c1.Cl,1.4
9,Cl.NCc1c(O)c(Cl)cc(Cl)c1F,1.4
10,Cl.NCc1cc(Cl)c(Cl)c(Cl)c1O,1.4

# Tested on: Canis familiaris
# Experiment: Compound administered intravenously was evaluated for salidiuretic activity measured as sodium ion excretion in Dog; Value ranges from 250-399
# Format: ADME, organism-based, Canis lupus familiaris, Urine
# Conditions: in vivo, iv
# Procedure, shortened: as §1
row,Structure (SMILES),Diuretic activity
1,CC(=O)c1cc(C(C)(C)C)cc(CN)c1O.Cl,250
2,COc1c(C(C)(C)C)cc(Cl)c(O)c1CN.Cl,250
3,COc1cc(Cl)c(OC)c(CN)c1O.Cl,250

# Further lines, results first:
row,Diuretic activity,Structure (SMILES)
1,250,Cc1cc(Cl)c(Cl)c(CN)c1O.Cl
2,250,CCOc1cc(Cl)c(O)c(CN)c1.Cl
3,250,CCCCCC(C)c1cc(C)c(O)c(CN)c1.Cl (stereo not given)
4,250,COc1c(C)c(OC)c(CN)c(O)c1Cl
5,250,Cl.NCc1cc(-c2ccccc2)cc(Cl)c1O

# Tested on: Canis familiaris
# Experiment: Compound administered intravenously was evaluated for salidiuretic activity measured as sodium ion excretion in Dog; Value ranges from 0-99
# Format: ADME, organism-based, Canis lupus familiaris, Urine
# Conditions: in vivo, iv
# Procedure, shortened: as §1
row,Structure (SMILES),Diuretic activity
1,CCCc1cc(C(C)(C)C)cc(CN)c1O.Cl,0
2,Cc1c(Cl)cc(CN)c(O)c1C.Cl,0
3,Cc1cc(N)c(C)c(CN)c1O.Cl.Cl,0

# Now from value to compound:
row,Diuretic activity,Structure (SMILES)
1,0,Cl.NCc1cc(CN)c(Cl)c(Cl)c1O
2,0,CC(C)(C)CC(C)(C)c1cc(Cl)c(O)c(CN)c1.Cl
3,0,CC(C)(C)c1cc(CN)c(O)c(C(C)(C)C)c1
4,0,Cc1cc(O)c(CN)c(C)c1C.Cl
5,0,Cc1cc(Cl)c(C)c(CN)c1O.Cl

# Tested on: not listed separately
# Experiment: Evaluated for salidiuretic activity measured as sodium ion excretion in Rat, administered orally at a dose of 16.5 mg/kg
# Format: organism-based
# Design: dose 16.5 mg/kg
# Conditions: Urine
# Procedure, shortened: as §2
row,Structure (SMILES),Diuretic activity
1,CCC(C)c1cc(Cl)c(O)c(CN)c1.Cl (stereo not given),3.3
2,Cc1c(Cl)c(C)c(CN)c(O)c1Cl.Cl,2.7
3,Cl.NCc1c(O)c(Cl)c(Cl)c(Cl)c1Cl,2.7
4,COc1c(Cl)c(OC)c(CN)c(O)c1I.Cl,2.7
5,CC(C)(C)c1cc(CN)c(O)c(C(F)(F)F)c1.Cl,2.7
6,Cc1c(Br)c(C)c(CN)c(O)c1Br.Cl,2.7
7,CC(C)(C)c1cc(Br)c(O)c(CN)c1.Cl,4.2
8,CCCc1cc(Cl)c(O)c(CN)c1.Cl,2.7
9,Cl.NCc1c(O)c(Cl)cc(Cl)c1F,2.7
10,Cl.NCc1cc(Cl)c(Cl)c(Cl)c1O,2.7

# Tested on: Canis familiaris
# Experiment: Salidiuretic activity in dog following i.v. dosing at 5 mg/kg
# Format: functional, Canis lupus familiaris, Urine
# Design: unit not given beside the values
# Conditions: route intravenous
# Procedure, shortened: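 Conditioned female mongrel dogs, postabsorptive, got a 500 mL oral water load 1 h before pentobarbital anesthesia (30 mg/kg iv). After replicate 15-min control collections, compound was given as an iv stat injection.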
row,Structure (SMILES),Diuretic activity
1,CC(C)(c1ccccc1)c1ccc(O)c(CN)c1.Cl,250
2,Cc1c(Cl)ccc(O)c1CN.Cl,250
3,Cl.NCc1c(O)c(Cl)c(Cl)c(Cl)c1Cl,250
4,Cl.NCc1cc(Cl)cc(-c2ccccc2)c1O,250
5,CCCc1cc(CN)c(O)c(CCC)c1.Cl,250
6,Cl.NCc1cc(Cl)cc(C(=O)O)c1O,250
7,CCCc1cc(CN)c(O)c(OC)c1.Cl,250
8,CCCc1ccc(O)c(CN)c1.Cl,250
9,Cl.NCc1cc(Cl)cc(F)c1O,250
10,Cl.NCc1cc(Cl)c(Cl)c(Cl)c1O,250

# Tested on: Canis familiaris
# Experiment: Compound administered intravenously at a dose of 5 mg/kg was evaluated for salidiuretic activity measured as sodium ion excretion in Dog; Value ranges from 800-899
# Format: ADME, organism-based, Canis lupus familiaris, Urine
# Design: dose 5 mg/kg, route intravenous; unit not given beside the values
# Conditions: in vivo, iv
# Procedure, shortened: as §1
row,Diuretic activity,Structure (SMILES)
1,800,CCC(C)c1cc(Cl)c(O)c(CN)c1.Cl (stereo not given)
2,800,COc1c(Cl)c(OC)c(CN)c(O)c1I.Cl
3,800,CC(C)(C)c1cc(CN)c(O)c(C(F)(F)F)c1.Cl
4,800,Cc1c(Br)c(C)c(CN)c(O)c1Br.Cl
5,800,Cl.NCc1c(O)c(Cl)cc(Cl)c1F
